Columns and labels:
[1] = system: Hec50co cells; assay: Cell viability; type: cell-based, human; conditions: PD98059 alone
[2] = system: Hec50co cells; assay: Cell cycle analysis by flow cytometry; type: cell-based, human
In short: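 Hec50co cells seeded at 5×10^3 cells/well in complete DMEM and held 24 hr at 37°C, 5% CO2. They were then exposed 24 hr to taxane (5 or 10 nM), MEK inhibitor (25 μM) or both. Cells were PBS-washed, trypsinized, fixed in ice-cold 70% ethanol 30 min at 4°C, then taken up in PBS with 1% NP40 and 100 μg/mL RNase at 37°C for 30 min. Flow cytometry gave % cells per phase; mean ± SD, n = 3.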

[3] = Plasma pharmacokinetics after IV injection in mice; type: in vivo, BALB/CJ mice; conditions: for C0 / clearance / MRT inf / half-life / Vd: BALB/CJ, mouse, iv, 113 ug; for clearance: Cl; for MRT inf: MRT0-inf; for Vd: Vss
In short: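 Same IV dosing of mice (113 μg, solution or nanoparticle-loaded), sampled 5, 30, 60, 120, 180 and 360 min. Blood was spun at 10,600 xg for 5 min, and plasma was extracted and assayed by C18 HPLC-UV (methanol:water 70:30, 0.1% TFA, 320 nm). Concentration–time data were analysed in PK Solver by non-compartmental, 1- and 2-compartment models. n = 3, mean ± SD.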

[4] = Biodistribution of PD98059 in mouse organs after IV injection; type: in vivo, BALB/CJ mice; conditions: mice; for AUC0-6: IV
In short: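 BALB/CJ mice (8 weeks, 20–23 g) got 113 μg test compound as solution, or as loaded PAMAM-coated PLGA-PEG nanoparticles (3 mg, equivalent dose), IV retro-orbitally. Organs were taken at 5–360 min, rinsed, bead-homogenised in PBS with 7-hydroxyflavone internal standard, and ethyl acetate-extracted. Levels were measured by C18 HPLC-UV at 320 nm against the area ratio to standard. n = 3, mean ± SD.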

[5] = rats, 2-compartment open model; cited from earlier work
[6] = in 24 h; cited from earlier work
[7] = Non compartment model, IV, mice
[8] = One-compartment model, IV, mice
[9] = Two-compartment model, IV, mice

For `COc1cccc(-c2cc(=O)c3ccccc3o2)c1N` [PD98059, 2-(2-Amino-3-methoxyphenyl)-4H-1-benzopyran-4-one], the cytotoxicity ([1]; 5 μM) was 3.8%, the cytotoxicity ([1]; 10 μM) was 5.3% and the cytotoxicity ([1]; 25 μM) was 17%. For the same molecule, the “cells at the G0/G1 phase” value ([2]; 25 μM PD98059, 24 hr) was 63.04%, the C0 ([3]; C0, Non compartment model, mice) was 2910 ng/mL and the C0 ([3]; C0, One-compartment model, mice) was 2630 ng/mL. The C0 ([3]; C0, Two-compartment model, mice) was 3150 ng/mL, the clearance ([3]; Non compartment model, mice) was 0.31 mL/min and the clearance ([3]; One-compartment model, mice) was 1.25 mL/min. For the same molecule, the clearance ([3]; Two-compartment model, mice) was 0.29 mL/min, the MRT inf ([3]; Non compartment model, mice) was 7.29 h and the MRT inf ([3]; One-compartment model, mice) was 0.503 h. The MRT inf ([3]; Two-compartment model, mice) was 9.26 h, the half-life ([3]; T1/2(α), Two-compartment model, mice) was 0.151 h and the half-life ([3]; T1/2(β), Two-compartment model, mice) was 7.13 h. It also gave a half-life ([3]; T1/2, Non compartment model, mice) of 5.25 h, a half-life ([3]; T1/2, One-compartment model, mice) of 0.348 h and a Vd [3, 7] of 0.136 L. It also gave a Vd [3, 8] of 0.0379 L, a Vd [3, 9] of 0.163 L and a K ([3]; Non compartment model, IV 113 μg PD98059, mice) of 0.0022 min⁻¹. The AUC0-inf [3, 7] was 320.68 μg x min/mL, the AUC0-t [3, 7] was 175.72 μg x min/mL and the AUMC0-inf [3, 7] was 140,206.69 μg x min^2/mL. It also gave a V [3, 7] of 141.65 mL, an AUC0-inf [3, 8] of 79.61 μg x min/mL and an AUC0-t [3, 8] of 79.61 μg x min/mL. The AUMC0-inf [3, 8] was 2,402.29 μg x min^2/mL, the K [3, 8] was 0.033 min⁻¹ and the V [3, 8] was 37.90 mL. The A [3, 9] was 2.65 µg/mL, the AUC0-inf [3, 9] was 340.78 μg x min/mL and the AUC0-t [3, 9] was 170.01 μg x min/mL. The AUMC0-inf [3, 9] was 189,279.12 μg x min^2/mL, the B [3, 9] was 0.49 µg/mL and the K10 [3, 9] was 0.0092 min⁻¹. It also gave a K12 [3, 9] of 0.055 min⁻¹, a K21 [3, 9] of 0.013 min⁻¹ and a V [3, 9] of 31.72 mL. For the same molecule, the α [3, 9] was 0.076 min⁻¹, the β [3, 9] was 0.0016 min⁻¹ and the “maximum PD98059 level in the brain” value ([4]; 5 minutes following IV injection) was “about 3 μg/g”. The AUC0-6 ([4]; Brain) was 334.25 μg x min/mL, the AUC0-6 ([4]; Heart) was 160.37 μg x min/mL and the AUC0-6 ([4]; Kidney) was 301.47 μg x min/mL. For the same molecule, the AUC0-6 ([4]; Liver) was 125.38 μg x min/mL, the AUC0-6 ([4]; Lung) was 459.51 μg x min/mL and the AUC0-6 ([4]; Muscle) was 129.86 μg x min/mL. The AUC0-6 ([4]; Pancreas) was 177.37 μg x min/mL, the AUC0-6 ([4]; Spleen) was 129.72 μg x min/mL and the distribution half-life [5] was “less than 10 minutes”. For the same molecule, the “free PD98059 dissolved” value [6] was “more than 80%”.
With `CC(=O)O[C@H]1C(=O)[C@@]2(C)[C@H]([C@H](OC(=O)c3ccccc3)[C@]3(O)C[C@H](OC(=O)[C@H](O)[C@@H](NC(=O)c4ccccc4)c4ccccc4)C(C)=C1C3(C)C)[C@]1(OC(C)=O)CO[C@@H]1C[C@@H]2O` [PTX, paclitaxel] the “cells at the G2/M phase” value ([2]; 5 nM PTX + 25 μM PD98059, 24 hr) was 42.15%, the “cells at the G2/M phase” value ([2]; 5 nM PTX, 24 hr) was 37.2% and the “cells at the G2/M phase” value ([2]; 10 nM PTX + 25 μM PD98059, 24 hr) was 74.99%. The “cells at the G2/M phase” value ([2]; 10 nM PTX, 24 hr) was 45.74%.
